Reference: publication PMC9444296 (Investigative Radiology, 2022)
“Also recorded” adds a separate entry of the source.

What was measured:
CYP2C19 = CYP2C19 (Homo sapiens, UniProt P33261); assay: CYP2C19 inhibition in human liver microsomes; assay type: in vitro ADME; conditions: 0.01, 0.1, 1, 10, and 100 μM, pooled human liver microsomes 0.5 mg/mL
OAT1 = OAT1 (Homo sapiens, UniProt Q4U2R8); assay: OAT1 inhibition, HEK293 cells; assay type: in vitro ADME; conditions: 1, 5, 10, 50, and 100 μM
CYP1A2 = CYP1A2 (Homo sapiens, UniProt P05177); conditions: 0.01, 0.1, 1, 10, and 100 μM, pooled human liver microsomes 0.5 mg/mL
[1] = system: cardiovascular and respiratory system functions; assay: Cardiovascular and respiratory safety pharmacology in conscious beagle dogs; assay type: in vivo, dog; conditions: single IV 0.07, 0.21, or 0.70 mmol/kg
How it was run: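 GLP study in 9 conscious beagle dogs (4 M, 5 F) given a single IV dose of saline or 0.07, 0.21 or 0.70 mmol/kg, at 3.5 mL/kg. Recorded within 1 h predose and at 0.5, 1, 2, 4 and 24 h: ECG (HR, PR, QRS, QT/QTcF, QRS voltage, STe, rhythm, waveform), systolic/diastolic/mean blood pressure, respiratory frequency and tidal volume.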

CNS functions = assay: CNS safety pharmacology; assay type: in vivo, rat; conditions: SD rats, single IV 0.1, 0.3, and 1.0 mmol/kg, functional observational battery
How it was run: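 GLP study in SD rats, 5/sex/group, given a single IV dose of 0, 0.1, 0.3 or 1 mmol/kg. A functional observational battery was run at 0.25, 0.75, 1.5 and 4 h post-dose: home-cage, hand-held and open-field observations, responses to stimuli, forelimb grip strength and body temperature.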

GABAA = assay: SAFETYscan E/IC50 assay, GABAA; assay type: biochemical; conditions: concentration range 0.005 to 100 μM
How it was run: (§1)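 Contract-laboratory in vitro panel of 78 targets, run in agonist and/or antagonist modes under provider SOPs over 0.005 to 100 μM. Panel formats included enzyme fragment complementation, FLIPR-based cellular assays, kinase binding and enzymatic assays.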

MAOA = MAOA (Homo sapiens, UniProt P21397); assay: SAFETYscan E/IC50 assay, MAOA; assay type: biochemical; conditions: concentration range 0.005 to 100 μM
How it was run: as §1

r1 and r2 relaxivity = assay type: physicochemical
How it was run: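 For the 1.4 T conditions, test compound was prepared at 0.125, 0.25, 0.5, 1 and 2 mM in HSA (40 mg/mL), water or PBS. T1 and T2 were measured on a benchtop relaxometer at 37°C.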

CAV1.2 = CAV1.2 (Homo sapiens, UniProt Q13936); assay: SAFETYscan E/IC50 assay, CAV1.2; assay type: biochemical; conditions: concentration range 0.005 to 100 μM
How it was run: as §1

[2] = system: 78 common biological targets; assay: SAFETYscan 78-target panel; assay type: biochemical; conditions: 0.005 to 100 μM
beagle dogs = assay: Single and repeated dose toxicity and toxicokinetics in beagle dogs; assay type: in vivo, dog; conditions: for accumulation ratio AUC0–24h (D14)/AUC0–24h (D1) of Gd: 14 days
How it was run: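 GLP study in beagle dogs aged 6–7 months (M 7.34–10.58 kg, F 6.50–9.87 kg). Dosing was a single IV 0.70 mmol/kg or daily IV 0.07, 0.21 or 0.70 mmol/kg/d for 2 weeks, with saline placebo and a 2-week recovery. Clinical observation, organ weights and macro/microscopic histopathology were done. Gd accumulation ratio was AUC0–24h(D14)/AUC0–24h(D1).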

[3] = Pharmacokinetics in SD rats; assay type: in vivo, rat; conditions: for AUC: AUC 0-4h; for AUC / AUCINF / C0 / Cl / MRT / T1/2 / Vz: Gd by ICP-MS, NCA, n = 3
How it was run: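 SD rats (3/sex) received a single IV dose of 0.04, 0.1 or 0.2 mmol/kg. Jugular blood was drawn predose and at 2, 5, 10, 15, 30 and 45 min and 1, 2, 3 and 4 h. Parameters were derived by noncompartmental analysis.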

CYP2C9 = CYP2C9 (Homo sapiens, UniProt P11712); assay: CYP2C9 inhibition in human liver microsomes; conditions: 0.01, 0.1, 1, 10, and 100 μM, pooled human liver microsomes 0.5 mg/mL
[4] = SD rat ♀, 0.04 mmol/kg single IV
[5] = SD rat ♀, 0.1 mmol/kg single IV
[6] = SD rat ♀, 0.2 mmol/kg single IV
[7] = SD rat ♂, 0.04 mmol/kg single IV
[8] = SD rat ♂, 0.1 mmol/kg single IV
[9] = SD rat ♂, 0.2 mmol/kg single IV

Chain of CYP2C9 (P11712 whole entry): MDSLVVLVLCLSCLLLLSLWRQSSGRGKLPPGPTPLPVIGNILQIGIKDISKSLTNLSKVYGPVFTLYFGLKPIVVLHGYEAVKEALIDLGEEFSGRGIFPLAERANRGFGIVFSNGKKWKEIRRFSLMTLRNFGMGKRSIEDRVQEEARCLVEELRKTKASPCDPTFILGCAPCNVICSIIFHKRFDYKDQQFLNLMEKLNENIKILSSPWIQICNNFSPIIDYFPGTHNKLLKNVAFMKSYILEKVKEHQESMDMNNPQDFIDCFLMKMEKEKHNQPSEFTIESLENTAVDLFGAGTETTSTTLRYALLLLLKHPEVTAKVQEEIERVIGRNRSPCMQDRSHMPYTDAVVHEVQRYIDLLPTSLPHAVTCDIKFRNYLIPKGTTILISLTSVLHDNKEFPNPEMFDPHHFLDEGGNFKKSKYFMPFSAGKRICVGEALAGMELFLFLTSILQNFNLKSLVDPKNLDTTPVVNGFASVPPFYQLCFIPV
Chain of CAV1.2 (P54289 957-1103): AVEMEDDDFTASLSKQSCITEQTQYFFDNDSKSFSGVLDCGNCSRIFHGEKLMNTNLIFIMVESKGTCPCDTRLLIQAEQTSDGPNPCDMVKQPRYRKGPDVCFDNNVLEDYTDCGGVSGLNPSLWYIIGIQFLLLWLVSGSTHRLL
Chain of CAV1.2 (Q08289 whole entry, further chain): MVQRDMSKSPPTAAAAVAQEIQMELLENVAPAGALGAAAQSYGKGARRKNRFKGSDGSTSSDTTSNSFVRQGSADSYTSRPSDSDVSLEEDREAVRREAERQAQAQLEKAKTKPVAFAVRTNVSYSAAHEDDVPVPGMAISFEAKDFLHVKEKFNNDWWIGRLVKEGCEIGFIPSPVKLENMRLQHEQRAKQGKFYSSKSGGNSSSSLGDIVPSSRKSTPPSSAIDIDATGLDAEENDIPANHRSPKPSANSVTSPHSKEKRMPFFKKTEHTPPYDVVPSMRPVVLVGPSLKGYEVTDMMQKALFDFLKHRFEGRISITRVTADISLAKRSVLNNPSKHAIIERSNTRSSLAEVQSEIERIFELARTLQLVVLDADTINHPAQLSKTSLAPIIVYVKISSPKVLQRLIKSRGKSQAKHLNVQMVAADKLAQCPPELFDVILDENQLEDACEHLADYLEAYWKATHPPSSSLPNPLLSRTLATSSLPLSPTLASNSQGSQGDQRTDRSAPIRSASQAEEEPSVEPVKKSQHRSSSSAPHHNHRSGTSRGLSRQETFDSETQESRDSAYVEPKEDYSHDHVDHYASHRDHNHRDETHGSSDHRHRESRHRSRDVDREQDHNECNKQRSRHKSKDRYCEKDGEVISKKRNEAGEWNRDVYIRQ
Chain of CAV1.2 (Q13936 whole entry): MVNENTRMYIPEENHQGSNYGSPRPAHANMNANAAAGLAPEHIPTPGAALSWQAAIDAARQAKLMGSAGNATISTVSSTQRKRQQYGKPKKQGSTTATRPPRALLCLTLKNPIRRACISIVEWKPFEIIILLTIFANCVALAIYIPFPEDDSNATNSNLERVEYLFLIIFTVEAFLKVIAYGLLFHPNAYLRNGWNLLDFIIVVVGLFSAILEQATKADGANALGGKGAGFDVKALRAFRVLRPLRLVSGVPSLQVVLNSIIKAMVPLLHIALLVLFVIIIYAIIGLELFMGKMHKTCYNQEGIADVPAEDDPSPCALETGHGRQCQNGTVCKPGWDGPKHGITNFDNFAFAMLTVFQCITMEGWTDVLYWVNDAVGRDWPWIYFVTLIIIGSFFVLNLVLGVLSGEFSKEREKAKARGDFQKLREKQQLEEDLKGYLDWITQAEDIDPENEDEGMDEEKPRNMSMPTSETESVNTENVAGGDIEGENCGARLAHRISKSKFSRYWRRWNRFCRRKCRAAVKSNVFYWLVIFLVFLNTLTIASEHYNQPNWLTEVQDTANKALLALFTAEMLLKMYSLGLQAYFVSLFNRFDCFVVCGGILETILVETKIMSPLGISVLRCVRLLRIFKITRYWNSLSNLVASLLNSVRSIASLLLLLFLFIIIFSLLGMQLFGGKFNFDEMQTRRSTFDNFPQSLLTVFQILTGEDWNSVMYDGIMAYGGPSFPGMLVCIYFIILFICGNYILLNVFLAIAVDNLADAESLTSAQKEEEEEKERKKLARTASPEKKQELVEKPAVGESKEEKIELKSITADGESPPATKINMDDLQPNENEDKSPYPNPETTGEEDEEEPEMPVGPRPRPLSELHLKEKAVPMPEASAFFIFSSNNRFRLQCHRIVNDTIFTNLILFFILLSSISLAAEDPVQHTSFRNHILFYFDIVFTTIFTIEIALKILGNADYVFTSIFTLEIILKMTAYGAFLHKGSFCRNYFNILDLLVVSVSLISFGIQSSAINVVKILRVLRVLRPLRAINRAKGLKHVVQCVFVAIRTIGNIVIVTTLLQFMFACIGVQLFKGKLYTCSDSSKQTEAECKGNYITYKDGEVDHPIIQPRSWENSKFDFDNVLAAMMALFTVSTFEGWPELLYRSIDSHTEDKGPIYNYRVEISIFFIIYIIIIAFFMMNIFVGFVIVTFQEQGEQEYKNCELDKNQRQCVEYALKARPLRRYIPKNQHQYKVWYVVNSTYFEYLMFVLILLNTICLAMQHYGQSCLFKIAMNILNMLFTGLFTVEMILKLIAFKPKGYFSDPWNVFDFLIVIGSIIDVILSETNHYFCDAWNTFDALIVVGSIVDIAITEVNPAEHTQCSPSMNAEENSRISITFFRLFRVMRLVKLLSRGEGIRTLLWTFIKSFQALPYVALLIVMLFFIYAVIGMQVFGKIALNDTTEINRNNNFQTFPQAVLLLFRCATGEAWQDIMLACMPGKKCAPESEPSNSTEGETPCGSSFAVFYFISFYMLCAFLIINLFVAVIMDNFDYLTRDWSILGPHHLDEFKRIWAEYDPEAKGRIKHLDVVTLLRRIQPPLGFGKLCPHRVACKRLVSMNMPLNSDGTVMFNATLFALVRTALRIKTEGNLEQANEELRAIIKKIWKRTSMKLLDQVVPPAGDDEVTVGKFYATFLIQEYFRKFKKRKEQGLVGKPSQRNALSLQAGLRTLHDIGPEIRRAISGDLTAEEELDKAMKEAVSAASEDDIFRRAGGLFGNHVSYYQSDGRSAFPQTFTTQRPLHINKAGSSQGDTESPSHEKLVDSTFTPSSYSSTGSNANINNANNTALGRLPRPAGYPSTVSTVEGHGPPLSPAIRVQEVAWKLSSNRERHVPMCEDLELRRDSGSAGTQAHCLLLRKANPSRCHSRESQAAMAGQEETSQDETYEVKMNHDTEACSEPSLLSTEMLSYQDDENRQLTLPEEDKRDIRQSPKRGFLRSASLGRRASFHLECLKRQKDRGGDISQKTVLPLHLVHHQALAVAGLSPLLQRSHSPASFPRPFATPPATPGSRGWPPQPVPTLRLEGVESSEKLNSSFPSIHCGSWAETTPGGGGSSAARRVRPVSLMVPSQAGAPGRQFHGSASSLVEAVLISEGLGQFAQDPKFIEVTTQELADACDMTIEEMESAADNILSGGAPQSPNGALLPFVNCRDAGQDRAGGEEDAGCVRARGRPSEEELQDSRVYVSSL
Chain of CAV1.2 (P54289 25-956): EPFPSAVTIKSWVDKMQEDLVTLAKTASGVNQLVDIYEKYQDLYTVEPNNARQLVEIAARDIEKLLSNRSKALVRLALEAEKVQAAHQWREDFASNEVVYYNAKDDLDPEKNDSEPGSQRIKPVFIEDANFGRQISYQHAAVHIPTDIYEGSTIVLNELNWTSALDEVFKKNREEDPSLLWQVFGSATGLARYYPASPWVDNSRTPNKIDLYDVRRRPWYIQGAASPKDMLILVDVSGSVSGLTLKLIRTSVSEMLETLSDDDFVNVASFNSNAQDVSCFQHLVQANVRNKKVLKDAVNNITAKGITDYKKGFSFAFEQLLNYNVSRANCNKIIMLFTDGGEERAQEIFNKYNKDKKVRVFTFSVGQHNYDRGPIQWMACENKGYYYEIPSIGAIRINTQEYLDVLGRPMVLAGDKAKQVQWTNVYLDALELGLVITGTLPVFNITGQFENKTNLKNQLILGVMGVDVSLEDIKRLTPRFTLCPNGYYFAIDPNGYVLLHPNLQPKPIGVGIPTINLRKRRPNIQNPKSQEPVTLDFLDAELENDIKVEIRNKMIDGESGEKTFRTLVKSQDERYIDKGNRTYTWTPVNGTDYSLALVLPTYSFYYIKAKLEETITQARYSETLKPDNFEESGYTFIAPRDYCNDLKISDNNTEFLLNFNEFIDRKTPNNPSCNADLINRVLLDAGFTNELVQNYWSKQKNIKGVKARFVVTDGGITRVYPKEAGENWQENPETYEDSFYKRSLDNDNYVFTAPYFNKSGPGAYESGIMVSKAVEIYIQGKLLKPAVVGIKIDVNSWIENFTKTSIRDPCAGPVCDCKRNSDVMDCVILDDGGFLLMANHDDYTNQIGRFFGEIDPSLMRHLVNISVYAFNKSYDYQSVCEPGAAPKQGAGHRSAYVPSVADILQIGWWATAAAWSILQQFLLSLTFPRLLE
Chain of CYP2C19 (P33261 whole entry): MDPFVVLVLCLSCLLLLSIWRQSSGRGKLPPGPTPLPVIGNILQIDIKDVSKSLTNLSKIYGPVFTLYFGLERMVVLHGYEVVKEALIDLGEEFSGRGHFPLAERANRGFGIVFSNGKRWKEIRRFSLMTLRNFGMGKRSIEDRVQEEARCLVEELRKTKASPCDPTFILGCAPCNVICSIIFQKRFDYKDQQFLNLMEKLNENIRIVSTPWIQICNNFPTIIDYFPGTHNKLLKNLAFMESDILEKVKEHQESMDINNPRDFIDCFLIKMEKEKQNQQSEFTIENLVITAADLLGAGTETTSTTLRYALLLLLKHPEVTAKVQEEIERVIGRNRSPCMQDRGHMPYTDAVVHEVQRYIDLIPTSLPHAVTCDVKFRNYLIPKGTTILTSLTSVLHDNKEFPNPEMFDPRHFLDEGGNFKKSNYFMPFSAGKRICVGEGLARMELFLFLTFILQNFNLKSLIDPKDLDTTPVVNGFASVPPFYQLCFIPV

ZD2-N3-Gd(HP-DO3A) [MT218]
inhibition of CYP2C19 activity (CYP2C19): did not inhibit | inhibition of OAT1 transporter activity (OAT1): no inhibition potential | inhibition of CYP1A2 activity (CYP1A2): did not inhibit | effect on ECG, blood pressure and respiratory function parameters [1]: no MT218-related effect | effect on parameters of CNS function (CNS functions): No MT218-related effect | inhibition rate (GABAA): 24.25% | inhibition rate (MAOA): 10.21% | r1 Relaxivity (r1 and r2 relaxivity; 1.4 T, HSA aqueous solution (40 mg/mL), 37°C): 6.54 mM⁻¹ s⁻¹ | r1 Relaxivity (r1 and r2 relaxivity; 1.4 T, PBS, 37°C): 6.58 mM⁻¹ s⁻¹ | r1 Relaxivity (r1 and r2 relaxivity; 3.0 T, H2O, MRS 3000 scanner): 6.25 (H2O) mM^−1 s^−1 | r1 Relaxivity (r1 and r2 relaxivity; 3.0 T, PBS): 6.16 mM⁻¹ s⁻¹ | inhibition rate (CAV1.2): 15.58% | target-specific secondary pharmacologic activity [2]: did not exhibit any notable target-specific secondary pharmacologic activity | NOAEL (beagle dogs; dog, single dosing): not established | mortality or moribundity (beagle dogs; dogs, any dose group, up to 0.70 mmol/kg/d): no mortality or morbidity; also recorded: No mortality or moribundity | clinical observations (body weight, food consumption, temperature, ophthalmoscopy, hematology, coagulation, clinical chemistry, urinalysis) (beagle dogs; dogs, any dose level): No MT218-related changes | pathological findings (beagle dogs; dogs, both sexes, repeated 0.21 mmol/kg/d and 0.70 mmol/kg/d): reversible renal tubule degeneration | NOAEL (beagle dogs; dogs, repeated daily IV dose for 14 days): 0.07 mmol/kg/day | pathological findings (beagle dogs; dogs, repeated low doses 0.07 mmol/kg/d): No renal abnormality | pathological findings (beagle dogs; dogs, single dose 0.70 mmol/kg, no longer evident on day 15): mild bilateral tubule degeneration of proximal and distal tubules | clinical signs during the dosing period (beagle dogs; dogs, single- and repeated-medium and high-dose groups, disappeared after dosing completion): Sporadic symptoms of emesis, retching, and salivation | accumulation ratio AUC0–24h (D14)/AUC0–24h (D1) of Gd (beagle dogs; female dogs, high dose 0.70 mmol/kg/d IV): 1.00 | accumulation ratio AUC0–24h (D14)/AUC0–24h (D1) of Gd (beagle dogs; female dogs, low dose 0.07 mmol/kg/d IV): 0.91 | accumulation ratio AUC0–24h (D14)/AUC0–24h (D1) of Gd (beagle dogs; female dogs, medium dose 0.21 mmol/kg/d IV): 0.99 | accumulation ratio AUC0–24h (D14)/AUC0–24h (D1) of Gd (beagle dogs; male dogs, high dose 0.70 mmol/kg/d IV): 1.02 | accumulation ratio AUC0–24h (D14)/AUC0–24h (D1) of Gd (beagle dogs; male dogs, low dose 0.07 mmol/kg/d IV): 0.92 | accumulation ratio AUC0–24h (D14)/AUC0–24h (D1) of Gd (beagle dogs; male dogs, medium dose 0.21 mmol/kg/d IV): 1.07 | AUC [3, 4]: 10940 ng·h/mL | AUC [3, 5]: 27840 ng·h/mL | AUC [3, 6]: 58600 ng·h/mL | AUC [3, 7]: 11080 ng·h/mL | AUC [3, 8]: 28860 ng·h/mL | AUC [3, 9]: 53170 ng·h/mL | AUC Ratio ([3]; AUC(dose)/AUC(low dose), SD rat ♀, 0.04 mmol/kg): 1 | AUC Ratio ([3]; AUC(dose)/AUC(low dose), SD rat ♂, 0.04 mmol/kg): 1 | AUC Ratio ([3]; AUC(high dose)/AUC(low dose), SD rat ♀, 0.2 mmol/kg): 5.36 | AUC Ratio ([3]; AUC(high dose)/AUC(low dose), SD rat ♂, 0.2 mmol/kg): 4.80 | AUC Ratio ([3]; AUC(middle dose)/AUC(low dose), SD rat ♀, 0.1 mmol/kg): 2.55 | AUC Ratio ([3]; AUC(middle dose)/AUC(low dose), SD rat ♂, 0.1 mmol/kg): 2.61 | AUCINF [3, 4]: 11130 ng·h/mL | C0 [3, 4]: 75.09 µg/mL | Cl [3, 4]: 9.4683 mL/min/kg | MRT [3, 4]: 17.4 min | T1/2 [3, 4]: 16.8 min | Vz [3, 4]: 0.22422 L/kg | AUCINF [3, 5]: 28020 ng·h/mL | C0 [3, 5]: 158.07 µg/mL | Cl [3, 5]: 9.5898 mL/min/kg | MRT [3, 5]: 20.4 min | T1/2 [3, 5]: 19.2 min | Vz [3, 5]: 0.27335 L/kg | AUCINF [3, 6]: 58710 ng·h/mL | C0 [3, 6]: 209.22 µg/mL | Cl [3, 6]: 9.2098 mL/min/kg | MRT [3, 6]: 25.8 min | T1/2 [3, 6]: 19.2 min | Vz [3, 6]: 0.2564 L/kg | AUCINF [3, 7]: 11180 ng·h/mL | C0 [3, 7]: 49.09 µg/mL | Cl [3, 7]: 9.6403 mL/min/kg | MRT [3, 7]: 22.2 min | T1/2 [3, 7]: 18 min | Vz [3, 7]: 0.24309 L/kg | AUCINF [3, 8]: 29010 ng·h/mL | C0 [3, 8]: 115.85 µg/mL | Cl [3, 8]: 9.172 mL/min/kg | MRT [3, 8]: 24 min | T1/2 [3, 8]: 18.6 min | Vz [3, 8]: 0.24018 L/kg | AUCINF [3, 9]: 53230 ng·h/mL | C0 [3, 9]: 248.60 µg/mL | Cl [3, 9]: 9.855 mL/min/kg | MRT [3, 9]: 22.2 min | T1/2 [3, 9]: 18 min | Vz [3, 9]: 0.25524 L/kg | mean plasma elimination half-life (t1/2) ([3]; rats, 0.1 mmol/kg IV): 18.6 min | inhibition of CYP2C9 activity (CYP2C9): did not inhibit
